# pIC50: −log10 of the molar value.
# Tests used:
# [1] = Fraction unbound in rat plasma at 5 uM by LC-MS/MS method; type: ADME, cell-free
# In short: (§1)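 Equilibrium dialysis across a semi-permeable membrane, buffer (pH 7.4) on one side and 100% species-specific plasma on the other. Test compound at 5 μM with 0.5% final DMSO, 37 °C. Both sides sampled at equilibrium and quantified by LC-MS/MS against matrix-matched standard curves. %fu from duplicate incubations, with a control compound in each run.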
# [2] = Fraction unbound in mouse plasma at 5 uM by LC-MS/MS method; type: ADME, cell-free; in short: as §1
# [3] = Stability in simulated gastric fluid at pH 1.2 assessed as compound remaining at 1 uM after 120 mins by LC-MS/MS method
# In short: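 Simulated gastric fluid (HCl, NaCl, pepsin; pH 1.2), compound at 1 μM with 2.5% final DMSO, 37 °C. Quenched at 0, 15, 30, 60 and 120 min with methanol containing internal standard. Parent quantified by LC-MS/MS peak-area ratio and expressed as percent remaining versus 0 min.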
# [4] = Stability in mouse plasma assessed as compound remaining at 1 uM after 120 mins by LC-MS/MS method; type: ADME, cell-free; conditions: read-out: Stability
# In short: (§2)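 Rat or mouse plasma, pH adjusted to 7.4 if needed, spiked with compound at 1 µM (2.5% final DMSO) at 37 °C. Stopped at 0, 15, 30, 60 and 120 min with methanol containing internal standard. Parent measured by LC-MS/MS peak-area ratio and expressed as percent remaining relative to 0 min.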
# [5] = tested on: U2OS; experiment: Cell cycle arrest in human U2OS cells assessed as accumulation at G2/M phase after 24 hrs by propidium iodide staining based flow cytometric method; type: functional
# In short: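 Exponentially growing U2OS cells treated 24 h with compound or DMSO vehicle. Cells collected, PBS-washed and fixed in ice-cold 70% methanol. About 1 million cells stained 30 min at 37 °C with propidium iodide (1%) plus RNase A (2.5%) in PBS, then analysed by flow cytometry. Phase percentages given as mean ± SD of two independent experiments.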
# [6] = Stability in rat plasma assessed as compound remaining at 1 uM after 120 mins by LC-MS/MS method; type: ADME, cell-free; conditions: read-out: Stability; in short: as §2
# [7] = tested on: U2OS; experiment: Antiproliferative activity against human U2OS cells after 72 hrs by CellTiter-Glo luminescent assay; type: functional, cell-based
# In short: (§3)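 Cells seeded at 2 x 10⁴/well, rested 24 h, then exposed to increasing concentrations or DMSO vehicle for 72 h. MDA-MB-231 grown in RPMI 1640 with 10% FCS; U2OS grown in DMEM + GlutaMAX with 10% FCS; both at 37°C, 5% CO₂. Viable cells read by ATP luminescence, triplicate wells. IC₅₀ from fitted dose-response curves, mean ± SD of at least 3 independent experiments.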
# [8] = tested on: MDA-MB-231; experiment: Antiproliferative activity against human MDA-MB-231 cells after 72 hrs by CellTiter-Glo luminescent assay; type: functional, cell-based; conditions: MDA-MB-231, 72 h; in short: as §3
# [9] = Aqueous solubility of the compound; type: physicochemical; conditions: buffer
# [10] = Intrinsic clearance in Sprague-Dawley rat liver microsomes assessed per mg protein at 3 uM preincubated for 45 mins followed by NADPH addition by LC-MS/MS method
# [11] = Intrinsic clearance in CD1 mouse liver microsomes assessed per mg protein at 3 uM preincubated for 45 mins followed by NADPH addition by LC-MS/MS method
# [12] = Stability of the compound in PEG400 using liquid sample at 5 mg/ml at 5 degC after 30 days by UV-HPLC method; type: physicochemical; conditions: 720 h
# [13] = Thermodynamic solubility of the compound in phosphate buffered saline at pH 7.4 at 1 mg sonicated for 10 mins measured after 12 hrs by HPLC method; type: physicochemical; conditions: read-out: Therm_solubility
# In short: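 Centrifuged until clear, and supernatant analysed by HPLC at 254 nm. Concentration derived from a linear (Y = aX) calibration of MeCN dilutions at 10–100 µg/mL. Measured at 22 °C.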
# [14] = Stability of the compound in polysorbate80/poloxamer188 formulation using liquid sample at 1 mg/ml at 25 degC after 30 days by UV-HPLC method; type: physicochemical; conditions: 720 h
# In short: (§4)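 Intravenous-type dosage solution: API at 1 mg/mL in water for injection containing polysorbate 80 and poloxamer 188 (5 mg/mL each). API dissolved in the surfactants at 70–80 °C, hot water added slowly, then cooled to ambient. Stored at 5 or 25 °C; stability followed by HPLC over 30 days.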
# [15] = Stability of the compound in PEG8000 formulation using solid sample at 5 mg/ml at 25 degC after 33 days by UV-HPLC method; type: physicochemical; conditions: 792 h
# In short: (§5)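 Solid tablets cast from hot melt: API dissolved in melted PEG8000 at 90–100 °C with stirring, or first dissolved in PEG400 and then mixed into melted PEG8000, giving a formulation containing 10% PEG400. Stored at 5 or 25 °C, degradation assessed by HPLC over 30 days, with one reading at 33 days.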
# [16] = Stability of the compound in PEG8000 formulation using solid sample at 5 mg/ml at 5 degC after 30 days by UV-HPLC method; type: physicochemical; conditions: 720 h; in short: as §5
# [17] = Stability of the compound in polysorbate80/poloxamer188 formulation using liquid sample at 1 mg/ml at 5 degC after 30 days by UV-HPLC method; type: physicochemical; conditions: 720 h; in short: as §4
# [18] = Stability of the compound in PEG400 using liquid sample at 5 mg/ml at 25 degC after 30 days by UV-HPLC method; type: physicochemical; conditions: 720 h
# [19] = Stability of the compound in PEG400 using liquid sample at 10 mg/ml at 25 degC after 30 days by UV-HPLC method; type: physicochemical; conditions: 720 h
# In short: (§6)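 API dissolved in PEG400 at 70–80 °C with vortexing to a clear solution at 10 mg/mL. Stored at 5 or 25 °C and checked for degradation by HPLC over 30 days.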
# [20] = Stability of the compound in PEG8000/10% PEG400 formulation using solid sample assessed as compound degradation at 5 mg/ml at 25 degC after 33 days by UV-HPLC method; type: physicochemical; conditions: read-out: Drug degradation; in short: as §5
# [21] = Stability of the compound in PEG8000/10% PEG400 formulation using solid sample at 5 mg/ml at 5 degC after 30 days by UV-HPLC method; type: physicochemical; conditions: 720 h; in short: as §5
# [22] = Stability of the compound in PEG400 using liquid sample at 10 mg/ml at 5 degC after 30 days by UV-HPLC method; type: physicochemical; conditions: 720 h; in short: as §6
fraction unbound at 5 µM [1],fraction unbound at 5 µM [2],"remaining at 2 h, 1 µM [4] [%]","remaining at 2 h, 1 µM [6] [%]",pIC50 [7],pIC50 [8],CLH [10] [mL/min],Structure (SMILES),Stability [3] [%],other results
0.216,0.427,107,107,–,–,–,COC1=CC(=O)C[C@@H](C)[C@]12Oc1c(Cl)c(OC)cc(OC)c1C2=O [GRISEOFULVIN],73,Activity [5]: Dose-dependent effect
0.094,0.132,108,92,5.59,5.28,–,COc1cc(OC)c2c(c1Cl)O[C@]1(C2=O)C(NCc2ccc(F)cc2)=CC(=O)C[C@H]1C,54,–
–,–,–,–,5.80,5.15,–,COc1cc(OC)c2c(c1Cl)O[C@]1(C2=O)C(O[C@@H](C)c2ccccc2)=CC(=O)C[C@H]1C,–,solubility [9]: Insoluble
0.06,0.087,104,106,5.72,5.46,–,COc1cc(OC)c2c(c1Cl)O[C@]1(C2=O)C(N(C)Cc2ccccc2)=CC(=O)C[C@H]1C,15,–
–,–,–,–,–,–,30.7,COc1cc(OC)c2c(c1Cl)O[C@]1(C2=O)C(OCc2ccc(F)cc2)=CC(=O)C[C@H]1C,–,CLH [11]: 17.4 mL/min
0.014,0.043,87,102,5.92,5.85,59.1,COc1cc(OC)c2c(c1Cl)O[C@]1(C2=O)C(OCc2ccccc2)=C/C(=N/O)C[C@H]1C,81,Stability [12]: Stable; solubility thermodynamic at 12 h [13]: 3 µg/mL; Stability [14]: Stable; Stability [15]: Stable; Stability [16]: Stable; Stability [17]: Stable; Stability [18]: Stable
0.027,0.112,91,101,5.89,5.77,45,COc1cc(OC)c2c(c1Cl)O[C@]1(C2=O)C(OCc2ccccc2)=CC(=O)C[C@H]1C,62,"Stability [19]: Stable; degraded at 792 h, 5 mg/ml [20]: 4%; Stability [21]: Stable; solubility thermodynamic at 12 h [13]: 0.3 µg/mL; Stability [14]: Unstable; Stability [22]: Stable"
0.018,0.018,102,89,5.89,5.77,60.2,COc1cc(OC)c2c(c1Cl)O[C@]1(C2=O)C(OCc2ccc(C)cc2)=CC(=O)C[C@H]1C,68,–
0.111,0.141,117,116,5.68,5.49,28,COc1cc(OC)c2c(c1Cl)O[C@]1(C2=O)C(NCc2ccccc2)=CC(=O)C[C@H]1C,52,Stability [12]: Stable; solubility thermodynamic at 12 h [13]: 62 µg/mL; Stability [14]: Unstable; Stability [15]: Stable; Stability [16]: Stable; Activity [5]: Dose-dependent effect; Stability [17]: Stable; Stability [18]: Stable
–,–,–,–,4.86,4.77,–,COc1cc(OC)c2c(c1Cl)O[C@]1(C2=O)C(O[C@H](C)c2ccccc2)=CC(=O)C[C@H]1C,–,solubility [9]: Insoluble
0.055,0.11,107,111,5.16,5.09,–,COc1cc(OC)c2c(c1Cl)O[C@]1(C2=O)C(NCc2ccc(C)cc2)=CC(=O)C[C@H]1C,54,–

# Source: ChEMBL document CHEMBL4014282 (Eur J Med Chem, 2017)
